The RNAGym collection of RNA variant scans (doi:10.1126/science.aae0568)
Variants at the floor of the assay were thinned out.

B1: tRNA (parent)
chain: GUUCCGUUGGCGUAAUGGUAACGCGUCUCCCUCCUAAGGAGAAGACUGCGGGUUCGAGUCCCGUACGGAACG

Variants of: B1
Experiment: yeast fitness relative to wild type (ratio to wild type); higher = fitter; tRNA-Arg(CCU), competitive growth, 37 C, YPD
Method in brief: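 A pool of Saccharomyces cerevisiae strains, each with a tRNA-Arg(CCU) gene variant at the native genomic locus, was competed in YPD at 37°C for 24 hours across six parallel replicates. The variants had been chemically synthesised at a 3% per-site mutation rate over 69 sites, and gene amplicons before and after competition were read by 100-nucleotide paired-end sequencing. Darwinian fitness relative to wild type rested on changes in genotype frequencies. Genotypes required ≥ 100 starting reads, and estimates < 0.5 were set to 0.5.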

Which yeast fitness does the source give for GUUCCAUUGGCGUAAUGGUAAUGCGUCUCCCUCCUAAGGCGAAGACUGCGGGUUCGAGUCCCGUACGGUACG [G6A C22U A40C A69U] here?
The yeast fitness was 0.63.

For GUUCAGUUGGCGUAAUGGUAACGCGUCUCCCUCCUAAGGAGAAGACUGAGGGGUCGAGUCCCGUACGGAACG [C5A C49A U53G], which yeast fitness is on record?
The yeast fitness was no more than 0.5.

With GUUCAGUUGGCGUAAUGGUACCGCGUCUCGCUCCUAAGGAGAAGACUGCGGGUUGGAGUCCCGUACGGAGCG [C5A A21C C30G C55G A70G] as the variant, how does the yeast fitness read?
Its yeast fitness is no more than 0.5.

With GUUCCGUUGGCGUACUGGUAACGCGUCUUCCUCCUAAGGAGAAGACUGCGGGUUCGAGUCCCGUACGGAACG [A15C C29U] as the variant, how does the yeast fitness read?
Its yeast fitness is 0.669.

With GUUCGGUUGGCGUUACGAUAUCGCGUCUCCCUCCUAAGGAGGAGACUGCGGGUUCGAGUCCCGUACGAAACG [C5G A14U U16C G18A A21U A42G G68A] as the variant, how does the yeast fitness read?
Its yeast fitness is no more than 0.5.

With GUUCCGUUGGCGUGAUGGUAACGCGUCUGCCUCCUAAGGAGAAGACUGCGGGUUCGAGUCCUGUACGGAACG [A14G C29G C62U] as the variant, how does the yeast fitness read?
Its yeast fitness is 0.573.

Which yeast fitness does the source give for GUUCCGUUGGCGUAAUGGUAACGAGUCCCCCUCCUAAGGAGAAGACUGCGGGUUCAAGUCCCGUACGGAACG [C24A U28C G56A] here?
Its yeast fitness is no more than 0.5.

With GCUCCGUUGGCGUAAUGGUAACGCGUCUCCCUCCUAAGGAGAAGCCUGCGGGUUCGAGUCCCGUACGGAACG [U2C A45C] as the variant, how does the yeast fitness read?
The yeast fitness was 1.01.

With GUUCCGUUGGCGUAUUGGUAGCGCGUCUCCCUCCUAAGGAGAAGACUGUGGGUUCGAGUCCCGUACGGAACG [A15U A21G C49U] as the variant, how does the yeast fitness read?
The yeast fitness was 0.556.

With GUUCCGCUGGCGUAAUGGUAACGCGUCUCCUUCCUAAGGAGAAGAUUGCGGGUUCGAGUCCCGUACGGAACG [U7C C31U C46U] as the variant, how does the yeast fitness read?
Its yeast fitness is 0.532.

With GUUCCGUUGGCGUAAUGGUAAGGUGUCUCCCUCCUACGGAGAAGACUGCGCGUUUGAGUCCCGUACGGAUCG [C22G C24U A37C G51C C55U A70U] as the variant, how does the yeast fitness read?
The yeast fitness was no more than 0.5.

With GUUCCGUUGGCGUAAUGGUAACGCGUCACCCUCCUAAGGAGAAGACUGCGGGUUCGAGUCCCGUACGCAACG [U28A G68C] as the variant, how does the yeast fitness read?
The yeast fitness was 0.707.

With GUUCCGUUGGAGUAAUGGUAAGGCGUCUCCCUCCUAAGGAGAAGACUCCGGGUUCGAGUCCCGUACGGAACG [C11A C22G G48C] as the variant, how does the yeast fitness read?
Its yeast fitness is 0.535.

For GUUCCGUUGGCGUAAUGGCAACGCGUCUCCCUCCUAAGGAGAAGACUGCGAGUUCGAGUCCCGUACGGAACG [U19C G51A], which yeast fitness is on record?
Its yeast fitness is 0.681.

Which yeast fitness does the source give for GUUUCGUUGGCGUAAUGGUAACGCGUCUCCCUCCUAAGGAGAAGACUGCGGGUUCGAGUCCCGUCCGGAGCG [C4U A65C A70G] here?
The yeast fitness was 0.75.

For GUUCCGUUGGCGUAAUGGUAACGCGUCUCCCUCCUAAAGAGAAGACUACAGGUUCGAGUCCCGUACGGAACG [G38A G48A G50A], which yeast fitness is on record?
Its yeast fitness is no more than 0.5.

With GUUUCGUUGGCGUAAUGGUAACGCGUCUCCCACCUAAGGAGAAGACUGCGGGUUCGAGUCCCGGACGGAACG [C4U U32A U64G] as the variant, how does the yeast fitness read?
Its yeast fitness is no more than 0.5.

For GUUCCGGUGGGGUAAUGGUAACGCGUCUCCCUCUUAAGGAAAAGACUGCGGGUUCGUGUCCCGUAUGGAACG [U7G C11G C34U G41A A57U C66U], which yeast fitness is on record?
The yeast fitness was no more than 0.5.

For GUUCCGAUGGCGUAAUGGUAACGCGUCUCCCUCCUGAGGAGAAGACUGCGGGUUCGAGUCCCGUACGGAACG [U7A A36G], which yeast fitness is on record?
The yeast fitness was 0.662.

Which yeast fitness does the source give for GUUCCGUUGGCGCAAUGGUAACGCGUCUCCCUCGUAAGGAGAAGACUGCGGGUUCGAGUCCCGUACAGAACG [U13C C34G G67A] here?
Its yeast fitness is no more than 0.5.

With GUUCCGUUGGCGUAAUGGUAACGCGUCUCCCUCCUAAGAAGAAGACUGCGGCUUGGAGUCCCAUACGGAACG [G39A G52C C55G G63A] as the variant, how does the yeast fitness read?
The yeast fitness was no more than 0.5.

With GUUCCGUUGGUGUAAUGGUAAGGCGUCUCCCUCCUAAGGAGAAGACUGCGGGUUCGUGUCCCGUACGGAACG [C11U C22G A57U] as the variant, how does the yeast fitness read?
The yeast fitness was no more than 0.5.

For GUUCGGUUGGCGUAAUGGUAACGCGUCUCCCUCCUGAGGAGAAGGCUGCGCGUUCGAGUCACGUACGGAACG [C5G A36G A45G G51C C61A], which yeast fitness is on record?
Its yeast fitness is no more than 0.5.

For GUUCCGUUGGCGUAAUGGUAACGCGCCUGCCUCCUAAGGAGAAGACUGCGGGUUCGAGUCCCGUGGGCAACG [U26C C29G A65G C66G G68C], which yeast fitness is on record?
The yeast fitness was no more than 0.5.

With GUUCUGUUGGCGUAAUGGUAACGCGUCUCACUCCUAAGGAGAAGACUGCGGGUUCGAGUCCCGUCCGGAACG [C5U C30A A65C] as the variant, how does the yeast fitness read?
The yeast fitness was 0.703.

Which yeast fitness does the source give for GUUCCGUUAGUGUAAUGGUAACGCGUCUCCCUCCUAAGGAGAAGACUGCGGGUUCGAGUCCCGUACGGCACG [G9A C11U A69C] here?
Its yeast fitness is 0.787.

With GUUCAGUUGGCGUAAUGGUAACCCGUCUCCCUCCUAAGGAGAAGACUGCGGGUUCGAGUCCCGUACGGAACG [C5A G23C] as the variant, how does the yeast fitness read?
Its yeast fitness is 0.723.

With GUUCCGUUGGCGUUAUGGUAACGCGUCUCACUCCUAAGGAAAAGACUGCGGGUUCCAGUCCCGUACGGAACG [A14U C30A G41A G56C] as the variant, how does the yeast fitness read?
The yeast fitness was no more than 0.5.

With GUUCCGUUGGCGUAAUGGUAAUGCGUCUCCCUCCUAAGGAGAAGACUGCGCGUUCGAGUCCCGUACAGAACG [C22U G51C G67A] as the variant, how does the yeast fitness read?
Its yeast fitness is 0.604.

Which yeast fitness does the source give for GUUCCGUUGGCGUAAUGGUAACGCGGCUCCAUCCUAAGGAGAAGACUGCGGGUUCGAGUCCCGUACGGAACG [U26G C31A] here?
Its yeast fitness is 0.804.

With GUUCCGUUGGCGUAAUGGUAACGCGUCUUCCAUCUAAGGAGAAGACUGCGGGUUCGAGUCCCGUACUGAGCG [C29U U32A C33U G67U A70G] as the variant, how does the yeast fitness read?
Its yeast fitness is no more than 0.5.

For GUUCCGUUGGCGUAAUGGUAACGAGUCUCCCUCCUAAGGGGAAGACUGCGGGUUCGAGUCUCGUACGGAACG [C24A A40G C61U], which yeast fitness is on record?
The yeast fitness was no more than 0.5.

Which yeast fitness does the source give for GUUCCGUUGGAGUAAUGGUAACGCGUCUCCCUCCUUAGGAGAAGACUGCGGGUUCGAGUCCCGUACGGAACG [C11A A36U] here?
Its yeast fitness is 0.559.

For GUUCCGUUGGCGUAAUGGUGAGGCGUCUCCCUCCUAAGGAGAAGACCGCGGGUUCGAGUCCCGUACGGAACG [A20G C22G U47C], which yeast fitness is on record?
The yeast fitness was 0.647.

With GUUCCGUUGACGUAAUGGUAACGAGUCUCCCUUCUAAGGAGAAGACUGCGGGUUCGUGGCCCGUACGGAACG [G10A C24A C33U A57U U59G] as the variant, how does the yeast fitness read?
Its yeast fitness is no more than 0.5.

Which yeast fitness does the source give for GUUCAGUUGGCGUAAUGGUAACGCGUCUCCCUCCUAAGGAGAAGACUGCGGGAUCGAGACCCGUACGGUACG [C5A U53A U59A A69U] here?
The yeast fitness was 0.712.

Which yeast fitness does the source give for GUUCCGUUGGCGUAAUGGUAACGCGUCUCCCUCCUAAGGAGAAGACGGCGGGUUCGAGUCCGGUACGGCACG [U47G C62G A69C] here?
Its yeast fitness is 0.508.
